Measured values from publication PMC6214403 (Bioorganic & medicinal chemistry, 2018).

What was measured:
[1] = values determined in Sprague Dawley rat; cited from earlier work
[2] = Oxidation susceptibility / stability with rat liver microsomes by mass analysis; format: in vitro ADME; conditions: 37 °C
Outline: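 Test compound incubated with rat liver microsomes at 37 °C over a time course. Samples analysed by mass spectrometry, with extracted-ion chromatograms monitored for parent and oxidised species. Recovery calculated from the AUC of the extracted ion.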

MYC = MYC (Homo sapiens, UniProt P01106); test: Affinity for MYC; format: binding
[3] = Mouse i.v. PK study of 5g; format: in vivo, C57Bl6 mice; conditions: 5g versus 5a
[4] = tested on: CEF transfected with ATG-MYC; test: Focus assay: microtumor formation by ATG-MYC expressing vector in CEF; format: cell-based, chicken

Chain of MYC (P01106 whole entry, species assumed): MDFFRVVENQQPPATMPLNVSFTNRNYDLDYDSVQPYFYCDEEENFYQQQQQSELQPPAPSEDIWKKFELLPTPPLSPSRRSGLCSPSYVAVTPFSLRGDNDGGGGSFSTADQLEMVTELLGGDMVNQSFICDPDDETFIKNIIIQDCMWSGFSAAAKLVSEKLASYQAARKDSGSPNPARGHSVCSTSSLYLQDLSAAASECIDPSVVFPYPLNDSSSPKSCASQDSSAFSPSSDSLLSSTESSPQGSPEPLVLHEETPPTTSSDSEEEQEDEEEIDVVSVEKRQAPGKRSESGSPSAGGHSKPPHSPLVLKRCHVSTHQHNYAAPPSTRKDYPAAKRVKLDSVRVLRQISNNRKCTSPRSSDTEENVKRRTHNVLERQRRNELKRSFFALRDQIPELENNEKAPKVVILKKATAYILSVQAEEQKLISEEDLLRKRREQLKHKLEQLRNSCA

For `NC(=O)c1ccc(-c2cc(-c3ccc([N+](=O)[O-])cc3)nc(-c3ccco3)c2)cc1` [5a], the Half-life [1] is given as 1.6 h and the “fate of nitro group on incubation with rat liver microsomes” value [2] is given as “readily eliminated”.
In the case of `NC(=O)c1ccc(-c2cc(-c3ccc(-c4nccs4)cc3)nc(-c3ccco3)c2)cc1` [5g], the “ligand efficiency (LE)” value (MYC) was 0.36 and the “improvement in exposure (AUC) compared with 5a” value [3] was 30 fold.
For `c1coc(-c2cc(-c3nccs3)cc(-c3ccc(-c4nccs4)cc3)n2)c1` [5j], the “activity in the CEF assay” value [4] was “not found to have any activity”.
In the case of `CS(=O)(=O)NC(=O)c1ccc(-c2cc(-c3ccc(C#N)cc3)nc(-c3ccco3)c2)cc1` [5m], the “loss of potency compared to 5a” value ([4]; CEF assay) was 10 fold.
